Measured values taken from paper PMC12370974 (Nature Communications, 2025).
Numbering of substitutions follows the chain as printed. Peptide text beside a SMILES is read from it.

How the values were obtained:
FL PRT1^WT = biological target: T1, FL PRT1^WT (Arabidopsis thaliana, UniProt Q8LBL5); experiment: ITC binding of N-degron peptides to full-length PRT1 wild-type
T1 sequence (Q8LBL5 1-410): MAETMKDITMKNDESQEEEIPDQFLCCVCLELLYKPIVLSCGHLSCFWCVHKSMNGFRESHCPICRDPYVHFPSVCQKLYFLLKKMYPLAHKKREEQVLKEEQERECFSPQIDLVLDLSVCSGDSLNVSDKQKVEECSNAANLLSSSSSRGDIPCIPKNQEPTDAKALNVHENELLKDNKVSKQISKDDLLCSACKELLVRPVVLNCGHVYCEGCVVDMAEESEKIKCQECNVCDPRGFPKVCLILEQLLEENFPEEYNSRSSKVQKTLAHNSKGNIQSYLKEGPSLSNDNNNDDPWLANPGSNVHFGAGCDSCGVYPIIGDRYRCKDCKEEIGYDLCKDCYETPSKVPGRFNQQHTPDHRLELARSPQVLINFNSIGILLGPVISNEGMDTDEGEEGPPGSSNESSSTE
Method in brief: (§1)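 Full-length PRT1 (wild type or point mutant) was expressed in E. coli BL21(DE3) with ZnSO4 and purified by Ni-NTA, TEV cleavage of the His6 tag and size exclusion into ITC buffer (50 mM Tris-HCl pH 7.5, 150 mM NaCl, 1 mM TCEP). Protein was at 45~55 μM and synthetic N-degron peptide at ~550 μM in the same buffer, with 19 injections at 25 °C. Data were fitted to a one-site model, with at least three runs.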

FL PRT1^Y317A = biological target: T2, FL PRT1^Y317A (Arabidopsis thaliana, UniProt Q8LBL5, Y317A); experiment: ITC binding of N-degron peptides to full-length PRT1 Y317A mutant; conditions: 25 °C, ITC buffer pH 7.5, one-site model
T2 sequence (Q8LBL5 1-410 Y317A): T1 sequence (Q8LBL5 1-410) with Y317A
Method in brief: as §1

FL PRT1^I333A = biological target: T3, FL PRT1^I333A (Arabidopsis thaliana, UniProt Q8LBL5, I333A); experiment: ITC binding of N-degron peptides to full-length PRT1 I333A mutant; conditions: 25 °C, ITC buffer pH 7.5, one-site model
T3 sequence (Q8LBL5 1-410 I333A): T1 sequence (Q8LBL5 1-410) with I333A
Method in brief: as §1

PRT1^ZZ = biological target: T4, PRT1^ZZ (Arabidopsis thaliana, UniProt Q8LBL5); experiment: ITC binding of N-degron peptide to the ZZ domain of PRT1
T4 sequence (Q8LBL5 308-365): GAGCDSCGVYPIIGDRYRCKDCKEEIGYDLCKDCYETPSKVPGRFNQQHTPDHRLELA
Method in brief: as §1, with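 “The” for “Full-length”, “truncation” for “(wild type or point mutant)”, “as a bRIP-tag fusion” for “BL21(DE3) with ZnSO4”, “Blue affinity chromatography” for “TEV cleavage of the His6 tag”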

[1] = biological target: T5, ZZ domain-deleted RING domains (RING1 + RING2) of PRT1 (Arabidopsis thaliana, UniProt Q8LBL5); experiment: ITC binding of N-degron peptide to ZZ domain-deleted PRT1; conditions: 25 °C, ITC buffer pH 7.5, RIP-RING (1-273)
T5 sequence (Q8LBL5 1-273): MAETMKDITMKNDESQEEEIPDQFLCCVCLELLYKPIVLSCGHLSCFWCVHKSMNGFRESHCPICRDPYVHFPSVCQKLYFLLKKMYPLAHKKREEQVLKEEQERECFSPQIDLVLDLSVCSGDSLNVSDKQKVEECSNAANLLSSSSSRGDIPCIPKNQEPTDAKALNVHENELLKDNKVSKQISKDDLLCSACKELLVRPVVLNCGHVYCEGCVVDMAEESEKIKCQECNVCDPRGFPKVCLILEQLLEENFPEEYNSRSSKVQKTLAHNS
Method in brief: as §1, with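 “The” for “Full-length”, “truncation” for “(wild type or point mutant)”, “as a bRIP-tag fusion” for “BL21(DE3) with ZnSO4”, “Blue affinity chromatography” for “TEV cleavage of the His6 tag”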

FL PRT1^Y317A/I333A = biological target: T6, FL PRT1^Y317A/I333A (Arabidopsis thaliana, UniProt Q8LBL5, I333A/Y317A); experiment: ITC binding of N-degron peptide to full-length PRT1 Y317A/I333A double mutant; conditions: 25 °C, ITC buffer pH 7.5, FL PRT1 Y317A/I333A double mutation
T6 sequence (Q8LBL5 1-410 Y317A/I333A): T1 sequence (Q8LBL5 1-410) with Y317A, I333A
Method in brief: as §1

[2] = biological target: RING2 domain of PRT1, wild type (Arabidopsis thaliana); experiment: SEC-MALS
[3] = biological target: FL PRT1 I333A mutant (Arabidopsis thaliana) (UniProt Q8LBL5); experiment: ITC
[4] = biological target: FL PRT1 Y317A mutant (Arabidopsis thaliana) (UniProt Q8LBL5); experiment: ITC
[5] = biological target: full-length (FL) PRT1 wild-type (WT), PROTEOLYSIS1 of Arabidopsis thaliana (Arabidopsis thaliana) (UniProt Q8LBL5); experiment: ITC

C[C@H](NC(=O)[C@H](C)NC(=O)[C@@H](N)Cc1ccccc1)C(=O)O [FAA] (H-Phe-Ala-Ala-OH)
Kd (FL PRT1^WT): 5.45 ± 0.212 µM

C[C@H](NC(=O)[C@H](C)NC(=O)[C@@H](N)Cc1c[nH]c2ccccc12)C(=O)O [WAA] (H-Trp-Ala-Ala-OH)
Kd (FL PRT1^WT): 2.85 ± 0.164 µM

C[C@H](NC(=O)[C@H](CCCCN)NC(=O)[C@@H](N)Cc1ccc(O)cc1)C(=O)O [YKA] (H-Tyr-Lys-Ala-OH)
dissociation constant (KD), binding affinity (FL PRT1^Y317A): not bound
dissociation constant (KD), binding affinity (FL PRT1^I333A): not bound

NCCCC[C@H](NC(=O)[C@@H](N)Cc1ccc(O)cc1)C(=O)N[C@@H](Cc1ccccc1)C(=O)O [YKF, Tyr-Lys-Phe] (H-Tyr-Lys-Phe-OH)
Kd (PRT1^ZZ): 10.1 µM
binding affinity (KD) [1]: no binding affinity was detected
dissociation constant (KD), binding affinity (FL PRT1^Y317A/I333A): considerably low affinity

RING2 domain of PRT1, wild type (domain or fragment)
stoichiometry N [2]: 2

Tyr N-degron peptide (Tyr-Lys-Phe)
Kd [3]: 13.7 µM
Kd [4]: 41.3 µM

YAA peptide
Kd [5]: 23.3 µM
